# Peptide text beside a SMILES is read from it.
# Columns and labels:
# Micrococcus luteus [1] = test: Inhibition of [125I]ristocetin binding to micrococcus luteus cells.; type: functional, organism-based
# Method in brief: (§1)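 Lyophilized M. luteus cells were boiled in 1% sodium lauryl sulfate, washed with water, and stored at 4 °C. Ristocetin was iodinated with 125I/I2 and purified on CM-cellulose. Duplicate tubes held 50 μg cells, 1 μg labeled antibiotic and varied N-acetyl peptide in sodium citrate buffer, pH 5.1, in 0.2 mL at room temperature. Tubes were centrifuged at 10000g for 10 min and supernatant γ-counted. Ki came from Cheng-Prusoff using the Scatchard Kd.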
# Micrococcus luteus [2] = test: Inhibition of [125I]ristocetin binding to micrococcus luteus cell wall (UDP-N-acetylmuramylpentapeptide).; type: functional, organism-based; method in brief: as §1
Structure (SMILES),Ki (Micrococcus luteus [1]),Ki (Micrococcus luteus [2])
CC(=O)N[C@H](C)C(=O)O,3200 µM,
CC(=O)N[C@H](C)C(=O)NCC(=O)O,3100 µM,
CC(=O)N[C@H](C)C(=O)N[C@H](Cc1ccccc1)C(=O)O,8.7 µM,
CC(=O)N[C@H](CC(N)=O)C(=O)O,,9000 µM
CC(=O)N[C@H](CC(C)C)C(=O)NCC(=O)O,11000 µM,
CC(=O)NCC(=O)N[C@@H](C(=O)O)C(C)C,,340 µM
CC(=O)NCC(=O)N[C@H](CC(N)=O)C(=O)O,,720 µM
CC(=O)NCC(=O)N[C@H](CO)C(=O)O,,540 µM
CC(=O)N[C@H](C)C(=O)N[C@H](C)C(=O)O,73 µM,
CC(=O)N[C@@H](C(=O)O)C(C)C,,3100 µM
CC[C@@H](C)[C@@H](NC(C)=O)C(=O)O,,2800 µM
CC(=O)N[C@H](C)C(=O)N[C@H](C)C(=O)N[C@H](C)C(=O)O,42 µM,
CC(=O)NCC(=O)N[C@H](C)C(=O)O,,130 µM
CC(=O)NCC(=O)NCC(=O)O,,4600 µM
CC(=O)N[C@H](Cc1ccccc1)C(=O)O,100 µM,
CC(=O)NCC(=O)N[C@H](Cc1ccccc1)C(=O)O,9.8 µM,
CC(=O)N[C@H](CC(C)C)C(=O)NCC(=O)NCC(=O)O,,1900 µM

Structure (SMILES),Ki (Micrococcus luteus [1]),Ki (Micrococcus luteus [2])
CSCC[C@@H](NC(C)=O)C(=O)O,2400 µM,
CC(=O)N[C@H](CC(C)C)C(=O)O,,2800 µM
CC(=O)N[C@H](Cc1c[nH]c2ccccc12)C(=O)O,160 µM,
CC(=O)NCC(=O)N[C@@H](CC(C)C)C(=O)O,590 µM,
CC(=O)NC(C(=O)O)c1ccc(O)cc1 (centres undefined),,4200 µM
C[C@@H](NC(=O)OCc1ccccc1)C(=O)O,,5100 µM
CC(=O)N[C@@H](CC(C)C)C(=O)NCC(=O)NCC(=O)O,,2000 µM
CC(=O)N[C@H](CC(C)C)C(=O)N[C@H](CC(C)C)C(=O)O,4500 µM,
CC(=O)NCC(=O)N[C@@H](C(=O)O)[C@H](C)O,,4700 µM
CC(=O)N[C@@H](CCCCN)C(=O)N[C@H](C)C(=O)N[C@H](C)C(=O)O,,16 µM
CC(=O)NCC(=O)N[C@H](CC(=O)O)C(=O)O,,1400 µM
CC(=O)NCC(=O)NCC(=O)NCC(=O)O (Ac-Gly-Gly-Gly-OH),,7100 µM
CC(=O)N[C@@H](Cc1ccccc1)C(=O)NCC(=O)NCC(=O)O (Ac-Phe-Gly-Gly-OH),1600 µM,
CC(=O)N1CCC[C@H]1C(=O)NCC(=O)NCC(=O)O (Ac-Pro-Gly-Gly-OH),1600 µM,
CC(=O)N[C@@H](Cc1c[nH]c2ccccc12)C(=O)NCC(=O)NCC(=O)O (Ac-Trp-Gly-Gly-OH),1200 µM,
CC(=O)N[C@@H](Cc1ccc(O)cc1)C(=O)NCC(=O)NCC(=O)O (Ac-Tyr-Gly-Gly-OH),,1300 µM
CC(=O)NCC(=O)O [ACETURIC ACID],29000 µM,
